ChEMBL document CHEMBL1155010, “Synthesis and biological evaluation of substituted [18F]imidazo[1,2-a]pyridines and [18F]pyrazolo[1,5-a]pyrimidines for the study of the peripheral benzodiazepine receptor using positron emission tomography” (J Med Chem, 2008)

Legend:
[1] = Metabolic stability in Sprague-Dawley rat olfactory bulb assessed as drug remaining at 30 MBq after 0.25 hrs by Radio-HPLC analysis; assay type: ADME, tissue-based; details: read-out: Stability
Summary of the method: (§1)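 Rats received 30 MBq tracer and were sampled at 0.25, 0.5, 1 and 4 h. Plasma was diluted with water containing unlabeled carrier and KF and injected directly. Frontal cortex or olfactory bulb was sonicated in acetonitrile/water 1:1 with carrier and KF, centrifuged, and the supernatant diluted. Radio-HPLC used a precolumn switched to C18 with a CH3CN/0.05 M sodium acetate pH 5.5 gradient. Result is % parent remaining.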

Liver [2] = assay: Biodistribution in Sprague-Dawley rat liver assessed per gram of tissue at 1 MBq, iv after 4 hrs; assay type: ADME, organism-based; details: in vivo
Summary of the method: (§2)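 Male SD rats aged 8-10 weeks got 1 MBq [18F]tracer by tail vein in 0.1 mL. Groups of n = 4 were killed (CO2, then cervical fracture) at 0.25, 0.5, 1 and 4 h. Organs were weighed and gamma counted against a diluted standard of the injectate. Results are %ID per gram wet tissue, mean with standard deviation.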

Kidney [3] = assay: Biodistribution in Sprague-Dawley rat kidney assessed per gram of tissue at 1 MBq, iv after 4 hrs; assay type: ADME, organism-based; details: in vivo; summary of the method: as §2
Spleen [4] = assay: Biodistribution in Sprague-Dawley rat spleen assessed per gram of tissue at 1 MBq, iv after 0.25 hrs; assay type: ADME, organism-based; details: in vivo; summary of the method: as §2
Lung [5] = assay: Biodistribution in Sprague-Dawley rat lungs assessed per gram of tissue at 1 MBq, iv after 1 hr; assay type: ADME, organism-based; details: in vivo; summary of the method: as §2
Liver [6] = assay: Biodistribution in Sprague-Dawley rat liver assessed per gram of tissue at 1 MBq, iv after 1 hr; assay type: ADME, organism-based; details: in vivo; summary of the method: as §2
Lung [7] = assay: Biodistribution in Sprague-Dawley rat lungs assessed per gram of tissue at 1 MBq, iv after 4 hrs; assay type: ADME, organism-based; details: in vivo; summary of the method: as §2
[8] = Ratio of drug level in olfactory bulb to blood in Sprague-Dawley rat at 1 MBq, iv; assay type: ADME
Summary of the method: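 Same rat biodistribution as above: 1 MBq iv by tail vein, n = 4 per time point, 0.25-4 h, gamma counting as %ID/g. Ratio is the olfactory bulb radioactivity concentration divided by the blood concentration at each time.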

Lung [9] = assay: Biodistribution in Sprague-Dawley rat lungs assessed per gram of tissue at 1 MBq, iv after 0.25 hrs; assay type: ADME, organism-based; details: in vivo; summary of the method: as §2
Kidney [10] = assay: Biodistribution in Sprague-Dawley rat kidney assessed per gram of tissue at 1 MBq, iv after 0.25 hrs; assay type: ADME, organism-based; details: in vivo; summary of the method: as §2
[11] = Metabolic stability in Sprague-Dawley rat plasma assessed as drug remaining at 30 MBq after 4 hrs by Radio-HPLC analysis; assay type: ADME, cell-free; details: read-out: Stability; summary of the method: as §1
[12] = Metabolic stability in Sprague-Dawley rat frontal cortex assessed as drug remaining at 30 MBq after 0.25 hrs by Radio-HPLC analysis; assay type: ADME, tissue-based; details: read-out: Stability; summary of the method: as §1
Adrenal [13] = assay: Biodistribution in Sprague-Dawley rat adrenals assessed per gram of tissue at 1 MBq, iv after 1 hr; assay type: ADME, organism-based, Adrenal tissue; details: in vivo; summary of the method: as §2
Heart [14] = assay: Biodistribution in Sprague-Dawley rat heart assessed per gram of tissue at 1 MBq, iv after 4 hrs; assay type: ADME, organism-based; details: in vivo; summary of the method: as §2
Femur [15] = assay: Biodistribution in Sprague-Dawley rat femur at 1 MBq, iv after 4 hrs; assay type: ADME, organism-based; details: in vivo; summary of the method: as §2
Adrenal [16] = assay: Biodistribution in Sprague-Dawley rat adrenals assessed per gram of tissue at 1 MBq, iv after 4 hrs; assay type: ADME, organism-based, Adrenal tissue; details: in vivo; summary of the method: as §2
[17] = Biodistribution in Sprague-Dawley rat testis assessed per gram of tissue at 1 MBq, iv after 0.25 hrs; assay type: ADME, organism-based; details: in vivo; summary of the method: as §2
Liver [18] = assay: Biodistribution in Sprague-Dawley rat liver assessed per gram of tissue at 1 MBq, iv after 0.25 hrs; assay type: ADME, organism-based; details: in vivo; summary of the method: as §2
[19] = Metabolic stability in Sprague-Dawley rat frontal cortex assessed as drug remaining at 30 MBq after 4 hrs by Radio-HPLC analysis; assay type: ADME, tissue-based; details: read-out: Stability; summary of the method: as §1
Heart [20] = assay: Biodistribution in Sprague-Dawley rat heart assessed per gram of tissue at 1 MBq, iv after 1 hr; assay type: ADME, organism-based; details: in vivo; summary of the method: as §2
Spleen [21] = assay: Biodistribution in Sprague-Dawley rat spleen assessed per gram of tissue at 1 MBq, iv after 0.5 hrs; assay type: ADME, organism-based; details: in vivo; summary of the method: as §2
Kidney [22] = assay: Biodistribution in Sprague-Dawley rat kidney assessed per gram of tissue at 1 MBq, iv after 0.5 hrs; assay type: ADME, organism-based; details: in vivo; summary of the method: as §2
[23] = Biodistribution in Sprague-Dawley rat testis assessed per gram of tissue at 1 MBq, iv after 0.5 hrs; assay type: ADME, organism-based; details: in vivo; summary of the method: as §2
Lung [24] = assay: Biodistribution in Sprague-Dawley rat lungs assessed per gram of tissue at 1 MBq, iv after 0.5 hrs; assay type: ADME, organism-based; details: in vivo; summary of the method: as §2
Adrenal [25] = assay: Biodistribution in Sprague-Dawley rat adrenals assessed per gram of tissue at 1 MBq, iv after 0.25 hrs; assay type: ADME, organism-based, Adrenal tissue; details: in vivo; summary of the method: as §2
Spleen [26] = assay: Biodistribution in Sprague-Dawley rat spleen assessed per gram of tissue at 1 MBq, iv after 4 hrs; assay type: ADME, organism-based; details: in vivo; summary of the method: as §2
Adrenal [27] = assay: Biodistribution in Sprague-Dawley rat adrenals assessed per gram of tissue at 1 MBq, iv after 0.5 hrs; assay type: ADME, organism-based, Adrenal tissue; details: in vivo; summary of the method: as §2
[28] = Metabolic stability in Sprague-Dawley rat olfactory bulb assessed as drug remaining at 30 MBq after 4 hrs by Radio-HPLC analysis; assay type: ADME, tissue-based; details: read-out: Stability; summary of the method: as §1
Kidney [29] = assay: Biodistribution in Sprague-Dawley rat kidney assessed per gram of tissue at 1 MBq, iv after 1 hr; assay type: ADME, organism-based; details: in vivo; summary of the method: as §2
Liver [30] = assay: Biodistribution in Sprague-Dawley rat liver assessed per gram of tissue at 1 MBq, iv after 0.5 hrs; assay type: ADME, organism-based; details: in vivo; summary of the method: as §2
Spleen [31] = assay: Biodistribution in Sprague-Dawley rat spleen assessed per gram of tissue at 1 MBq, iv after 1 hr; assay type: ADME, organism-based; details: in vivo; summary of the method: as §2
[32] = Biodistribution in Sprague-Dawley rat testis assessed per gram of tissue at 1 MBq, iv after 4 hrs; assay type: ADME, organism-based; details: in vivo; summary of the method: as §2
Femur [33] = assay: Biodistribution in Sprague-Dawley rat femur at 1 MBq, iv after 0.25 hrs; assay type: ADME, organism-based; details: in vivo; summary of the method: as §2
Heart [34] = assay: Biodistribution in Sprague-Dawley rat heart assessed per gram of tissue at 1 MBq, iv after 0.25 hrs; assay type: ADME, organism-based; details: in vivo; summary of the method: as §2
Heart [35] = assay: Biodistribution in Sprague-Dawley rat heart assessed per gram of tissue at 1 MBq, iv after 0.5 hrs; assay type: ADME, organism-based; details: in vivo; summary of the method: as §2
[36] = Biodistribution in Sprague-Dawley rat testis assessed per gram of tissue at 1 MBq, iv after 1 hr; assay type: ADME, organism-based; details: in vivo; summary of the method: as §2
[37] = Metabolic stability in Sprague-Dawley rat plasma assessed as drug remaining at 30 MBq after 0.25 hrs by Radio-HPLC analysis; assay type: ADME, cell-free; details: read-out: Stability; summary of the method: as §1
Blood [38] = assay: Biodistribution in Sprague-Dawley rat blood at 1 MBq, iv after 0.25 hrs; assay type: ADME, organism-based; details: in vivo; summary of the method: as §2
Blood [39] = assay: Biodistribution in Sprague-Dawley rat blood at 1 MBq, iv after 4 hrs; assay type: ADME, organism-based; details: in vivo; summary of the method: as §2
[40] = Displacement of [3H]flumazenil from central benzodiazepine receptor in rat brain cortex membrane; assay type: cell membranes
Summary of the method: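 Rat brain cortex membranes (100-150 µg protein) were incubated in triplicate at 25 °C for 45 min with [3H]flumazenil (2 nM) and 7 ligand concentrations (10^-10 to 10^-5 M). Nonspecific binding was set with flumazenil 20 µM. Assays were filtered, washed with ice-cold Tris/HCl pH 7.4 and counted. Ki was derived from IC50 by Cheng-Prusoff.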

Translocator protein [41] = molecular target: T1, Translocator protein (Rattus norvegicus, UniProt P16257); assay: Displacement of [3H]Ro 5-4864 from peripheral benzodiazepine receptor in rat kidney membrane; assay type: cell membranes
Translocator protein [42] = molecular target: T1, Translocator protein; assay: Displacement of [3H]PK11195 from peripheral benzodiazepine receptor in rat kidney membrane; assay type: cell membranes
[43] = Lipophilicity, log p at pH 7.5; assay type: physicochemical; details: buffer
Summary of the method: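 RP-HPLC on a C18 column with methanol/0.1 M phosphate buffer pH 7.5 (60/40) at 1 mL/min. Samples were dissolved in methanol. log P7.5 was estimated by comparing retention time with that of reference compounds of known log P.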

T1 sequence (P16257 whole entry, looked up): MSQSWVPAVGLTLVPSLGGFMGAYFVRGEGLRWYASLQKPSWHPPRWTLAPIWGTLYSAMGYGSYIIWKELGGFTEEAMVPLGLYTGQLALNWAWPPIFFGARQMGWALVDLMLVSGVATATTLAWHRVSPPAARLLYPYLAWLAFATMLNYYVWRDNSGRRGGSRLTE

## CCN(CC)C(=O)Cc1c(-c2ccc(OCC[18F])cc2)nc2ccc(Cl)cn12
[1]
  remaining at 0.25 h: 80%
Liver [2]
  Drug uptake: 0.29 %ID
Kidney [3]
  Drug uptake: 1.3 %ID
Spleen [4]
  Drug uptake: 4.5 %ID
Lung [5]
  Drug uptake: 11.6 %ID
Liver [6]
  Drug uptake: 0.35 %ID
Lung [7]
  Drug uptake: 8.1 %ID
[8]
  Kp: 2
Lung [9]
  Drug uptake: 14.3 %ID
Kidney [10]
  Drug uptake: 3.3 %ID
[11]
  remaining at 4 h: < 1%
[12]
  remaining at 0.25 h: 55%
Adrenal [13]
  Drug uptake: 7.3 %ID
Heart [14]
  Drug uptake: 2.8 %ID
Femur [15]
  Drug uptake: 0.7 % ID/g
Adrenal [16]
  Drug uptake: 7.1 %ID
[17]
  Drug uptake: 0.17 %ID
Liver [18]
  Drug uptake: 0.63 %ID
[19]
  remaining at 4 h: 10%
Heart [20]
  Drug uptake: 4.6 %ID
Spleen [21]
  Drug uptake: 3.9 %ID
Kidney [22]
  Drug uptake: 3.2 %ID
[23]
  Drug uptake: 0.23 %ID
Lung [24]
  Drug uptake: 12.1 %ID
Adrenal [25]
  Drug uptake: 6.7 %ID
Spleen [26]
  Drug uptake: 1.9 %ID
Adrenal [27]
  Drug uptake: 7.9 %ID
[28]
  remaining at 4 h: 40%
Kidney [29]
  Drug uptake: 2.7 %ID
Liver [30]
  Drug uptake: 0.52 %ID
Spleen [31]
  Drug uptake: 3.4 %ID
[32]
  Drug uptake: 0.42 %ID
Femur [33]
  Drug uptake: 0.4 % ID/g
Heart [34]
  Drug uptake: 4.3 %ID
Heart [35]
  Drug uptake: 4.4 %ID
[36]
  Drug uptake: 0.31 %ID

## CCN(CC)C(=O)Cc1c(-c2ccc(OCCC[18F])cc2)nc2ccc(Cl)cn12
Liver [2]
  Drug uptake: 0.3 %ID
[37]
  remaining at 0.25 h: 10%
Kidney [3]
  Drug uptake: 1.8 %ID
Spleen [4]
  Drug uptake: 5.5 %ID
Lung [5]
  Drug uptake: 4.1 %ID
Liver [6]
  Drug uptake: 0.61 %ID
Lung [7]
  Drug uptake: 2.2 %ID
Lung [9]
  Drug uptake: 12.3 %ID
Kidney [10]
  Drug uptake: 4.3 %ID
Blood [38]
  Drug uptake: 0.3 % ID/g
[12]
  remaining at 0.25 h: 55%
Adrenal [13]
  Drug uptake: 9.6 %ID
Heart [14]
  Drug uptake: 2.9 %ID
Femur [15]
  Drug uptake: 2.2 % ID/g
Adrenal [16]
  Drug uptake: 11.4 %ID
[17]
  Drug uptake: 0.33 %ID
Liver [18]
  Drug uptake: 1.08 %ID
[19]
  remaining at 4 h: 30%
Heart [20]
  Drug uptake: 6.4 %ID
Spleen [21]
  Drug uptake: 6 %ID
Kidney [22]
  Drug uptake: 5 %ID
[23]
  Drug uptake: 0.43 %ID
Lung [24]
  Drug uptake: 7.7 %ID
Adrenal [25]
  Drug uptake: 8.5 %ID
Blood [39]
  Drug uptake: 0.1 % ID/g
Spleen [26]
  Drug uptake: 2.5 %ID
Adrenal [27]
  Drug uptake: 11.8 %ID
Kidney [29]
  Drug uptake: 3.7 %ID
Liver [30]
  Drug uptake: 0.79 %ID
Spleen [31]
  Drug uptake: 4.5 %ID
[32]
  Drug uptake: 0.53 %ID
Femur [33]
  Drug uptake: 0.6 % ID/g
Heart [34]
  Drug uptake: 7.8 %ID
Heart [35]
  Drug uptake: 8.3 %ID
[36]
  Drug uptake: 0.41 %ID

## CCN(CC)C(=O)Cc1c(-c2ccc(OCCF)cc2)nc2ccc(Cl)cn12
[40]
  Ki: 790 nM
Translocator protein [41]
  Ki: 3.3 nM
Translocator protein [42]
  Ki: 5.8 nM
[43]
  logD: 2.7
